Measurements published in ChEMBL document CHEMBL1158700, “Phenolic constituents of the rhizomes of the Thai medicinal plant Belamcanda chinensis with proliferative activity for two breast cancer cell lines” (2005).

Assays:
Format in all cases: functional
[1] = test system: MCF7; experiment: Estrogenic activity in human MCF7 cells assessed as drug level causing stimulation of cell proliferation equivalent to 10 pM estradiol by alamar blue assay
Summary of the method: (§1)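 MCF-7 cells were maintained in MEM with 6 ng/mL insulin, pyruvate, NEAA, glutamine and 10% FBS. For the assay, 1 × 10^4 cells/well went into phenol red-free RPMI with 5% DCC-treated FBS. Compounds were given in DMSO (control 1% DMSO) at 10 nM–100 µM for 96 h at 37 °C. Estradiol dilutions served as reference. Read-out: Alamar Blue, 3 h, fluorescence ex 530/em 590 nm. Values came from linear regression, ≥5 concentrations, quadruplicate.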

[2] = test system: T47D; experiment: Estrogenic activity in human T47D cells assessed as drug level causing stimulation of cell proliferation equivalent to 100 pM estradiol by alamar blue assay
Summary of the method: (§2)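 T47D cells were grown in RPMI-1640 with pyruvate, NEAA, glutamine and 10% FBS, then plated at 1 × 10^4 cells/well in phenol red-free RPMI with 5% DCC-treated FBS. Compounds were added in DMSO (1% DMSO control) and incubated 96 h at 37 °C, 5% CO2, alongside serial estradiol. Alamar Blue was read after 3 h (ex 530/em 590 nm). Values came from linear regression over ≥5 concentrations, quadruplicate.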

[3] = test system: T47D; experiment: Estrogenic activity in human T47D cells assessed as drug level causing stimulation of cell proliferation equivalent to 10 pM estradiol by alamar blue assay; summary of the method: as §2
[4] = test system: MCF7; experiment: Estrogenic activity in human MCF7 cells assessed as drug level causing stimulation of cell proliferation equivalent to 100 pM estradiol by alamar blue assay; summary of the method: as §1

SMILES: COc1ccc(-c2coc3cc(O[C@@H]4O[C@H](CO)[C@@H](O)[C@H](O)[C@H]4O)c(OC)c(O)c3c2=O)cc1O [IRISTECTORIN A]
- Activity [1]: 26.1 µM

SMILES: COc1cc(-c2coc3cc4c(c(OC)c3c2=O)OCO4)cc(OC)c1OC [IRISFLORENTIN]
- Activity [1]: 50.3 µM

SMILES: COc1c(O)cc2occ(-c3ccc(O)cc3)c(=O)c2c1O [TECTORIGENIN]
- Activity [2]: 0.5 µM
- Activity [1]: 0.3 µM
- Activity [3]: 0.04 µM
- Activity [4]: 1 µM

SMILES: O=c1c(-c2ccc(O)cc2)coc2cc(O)cc(O)c12 [GENISTEIN]
- Activity [2]: 0.009 µM
- Activity [1]: 0.003 µM
- Activity [3]: 0.001 µM
- Activity [4]: 0.013 µM

SMILES: COc1cc(-c2coc3cc(O[C@@H]4O[C@H](CO)[C@@H](O)[C@H](O)[C@H]4O)c(OC)c(O)c3c2=O)ccc1O [IRISTECTORIN B]
- Activity [1]: 77.3 µM

SMILES: COc1c(O[C@@H]2O[C@H](CO)[C@@H](O)[C@H](O)[C@H]2O)cc2occ(-c3ccc(O)cc3)c(=O)c2c1O [TECTORIDIN]
- Activity [1]: 0.02 µM
- Activity [3]: 0.2 µM
- Activity [4]: 0.08 µM

SMILES: Oc1ccc(/C=C/c2cc(O)cc(O)c2)cc1 [RESVERATROL]
- Activity [1]: 1.6 µM
- Activity [3]: 0.03 µM

SMILES: COc1c(O)cc2occ(-c3ccc(O)c(O)c3)c(=O)c2c1O [IRILIN D]
- Activity [1]: 5.6 µM
- Activity [4]: 12.7 µM

SMILES: O=C(c1ccc(O)cc1)c1c(O)cc(O)cc1O [IRIFLOPHENONE]
- Activity [1]: 0.7 µM
- Activity [3]: 4.9 µM
- Activity [4]: 6.8 µM

SMILES: O=C(Cc1cc(O)cc(O)c1)c1ccc(O)cc1 [BELAMPHENONE]
- Activity [2]: 37.1 µM
- Activity [1]: 0.8 µM
- Activity [3]: 0.09 µM
- Activity [4]: 12.8 µM
